According to ChEMBL document CHEMBL3102810, “Alkylamino derivatives of pyrazinamide: synthesis and antimycobacterial evaluation” (Bioorg Med Chem Lett, 2014):
Calls of active or inactive are those of the source. The calls are words filed in the database; no cut-off is given here.

Tests used:
Mycobacterium avium [1] = assay: Antimycobacterial activity against pyrazinamide-resistant Mycobacterium avium CNCTC My 152/73 after 5 days by microplate alamar blue assay; assay type: functional; conditions: CNCTC My 152/73, 120 h
Method in brief: (§1)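 Microplate alamar blue assay run at pH 5.6, using conditions optimized for pyrazinamide. Strains came from the Czech National Collection of Type Cultures. MIC was read in µg/mL and converted to µM using molecular weight.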

HepG2 = assay: Cytotoxicity against human HepG2 cells after 24 hrs; assay type: cell-based; conditions: HepG2, 24 h
Method in brief: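 HepG2 human liver cells; loss of viability measured by a colorimetric tetrazolium-reduction assay. IC50 derived from the toxicity curves. Where limited solubility in the culture medium capped the tested concentration, only an estimate of the toxic concentration was given.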

[2] = Selectivity index, ratio of IC50 for human HepG2 cells to MIC for Mycobacterium tuberculosis H37Rv CNCTC My 331/88; assay type: toxicity, cell-based; conditions: read-out: Selectivity Index
Method in brief: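 HepG2 human liver cell viability was measured by a colorimetric tetrazolium-reduction assay, and IC50 was derived from the toxicity curves. MIC against M. tuberculosis H37Rv came from the alamar blue microplate assay at pH 5.6. SI = IC50/MIC, both in molar units.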

[3] = Lipophilicity, log K of the compound by HPLC analysis; assay type: physicochemical
Mycobacterium avium [4] = assay: Antimycobacterial activity against pyrazinamide-resistant Mycobacterium avium CNCTC My 80/72 after 5 days by microplate alamar blue assay; assay type: functional; conditions: CNCTC My 80/72, 120 h; method in brief: as §1
Mycobacterium kansasii = assay: Antimycobacterial activity against pyrazinamide-resistant Mycobacterium kansasii CNCTC My 235/80 after 5 days by microplate alamar blue assay; assay type: functional; conditions: CNCTC My 235/80, 120 h; method in brief: as §1
[5] = tested on: Mycobacterium tuberculosis; assay: Antimycobacterial activity against Mycobacterium tuberculosis H37Rv CNCTC My 331/88 after 5 days by microplate alamar blue assay; assay type: functional; conditions: H37Rv CNCTC My 331/88, 120 h; method in brief: as §1
[6] = tested on: Trichophyton mentagrophytes; assay: Antifungal activity against Trichophyton mentagrophytes 445 after 72 to 120 hrs by microdilution broth method; assay type: functional, organism-based
Lichtheimia corymbifera = assay: Antifungal activity against Absidia corymbifera 272 after 72 to 120 hrs by microdilution broth method; assay type: functional, organism-based
Aspergillus fumigatus = assay: Antifungal activity against Aspergillus fumigatus 231 after 72 to 120 hrs by microdilution broth method; assay type: functional, organism-based
Nakaseomyces glabratus = assay: Antifungal activity against Candida glabrata 20/I after 72 to 120 hrs by microdilution broth method; assay type: functional, organism-based
Trichosporon asahii = assay: Antifungal activity against Trichosporon asahii 1188 after 72 to 120 hrs by microdilution broth method; assay type: functional, organism-based
Pichia kudriavzevii = assay: Antifungal activity against Candida krusei E28 after 72 to 120 hrs by microdilution broth method; assay type: functional, organism-based
Candida tropicalis = assay: Antifungal activity against Candida tropicalis 156 after 72 to 120 hrs by microdilution broth method; assay type: functional, organism-based
Candida albicans = assay: Antifungal activity against Candida albicans ATCC 44859 after 72 to 120 hrs by microdilution broth method; assay type: functional, organism-based
[7] = tested on: Trichophyton mentagrophytes; assay: Antifungal activity against Trichophyton mentagrophytes after 72 to 120 hrs by microdilution broth method; assay type: functional, organism-based
[8] = tested on: Staphylococcus epidermidis; assay: Antibacterial activity against Staphylococcus epidermidis H 6966/08 after 48 hrs by microdilution broth method; assay type: functional
Method in brief: (§2)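 Antibacterial screen with compound concentrations up to a highest level of 500 µM. Results expressed as MIC in µM.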

Klebsiella pneumoniae [9] = assay: Antibacterial activity against ESBL positive Klebsiella pneumoniae J 14368/08 after 24 to 48 hrs by microdilution broth method; assay type: functional, organism-based; method in brief: as §2
Klebsiella pneumoniae [10] = assay: Antibacterial activity against Klebsiella pneumoniae D 11750/08 after 24 to 48 hrs by microdilution broth method; assay type: functional, organism-based; method in brief: as §2
Enterococcus sp. = assay: Antibacterial activity against Enterococcus sp. J 14365/08 after 24 to 48 hrs by microdilution broth method; assay type: functional, organism-based; method in brief: as §2
[11] = tested on: Staphylococcus epidermidis; assay: Antibacterial activity against methicillin-resistant Staphylococcus epidermidis H 5996/08 after 24 to 48 hrs by microdilution broth method; assay type: functional, organism-based
Pseudomonas aeruginosa = assay: Antibacterial activity against Pseudomonas aeruginosa CCM 1961 after 24 to 48 hrs by microdilution broth method; assay type: functional, organism-based; method in brief: as §2
Escherichia coli = assay: Antibacterial activity against Escherichia coli CCM 4517 after 24 to 48 hrs by microdilution broth method; assay type: functional, organism-based; method in brief: as §2
Staphylococcus aureus = assay: Antibacterial activity against Staphylococcus aureus CCM 4516/08 after 24 to 48 hrs by microdilution broth method; assay type: functional, organism-based; method in brief: as §2
[12] = tested on: Staphylococcus epidermidis; assay: Antibacterial activity against Staphylococcus epidermidis H 6966/08 up to 500 uM after 24 to 48 hrs by microdilution broth method; assay type: functional, organism-based; method in brief: as §2

Compound | MIC (Mycobacterium avium [1]) | log K [3] | MIC (Mycobacterium avium [4]) | MIC (Mycobacterium kansasii) | MIC [5] | Activity [6] | Activity (Lichtheimia corymbifera) | Activity (Aspergillus fumigatus) | Activity (Nakaseomyces glabratus) | Activity (Trichosporon asahii) | Activity (Pichia kudriavzevii) | Activity (Candida tropicalis) | Activity (Candida albicans) | Activity [7] | Activity [8] | Activity (Klebsiella pneumoniae [9]) | Activity (Klebsiella pneumoniae [10]) | Activity (Enterococcus sp.) | Activity [11] | Activity (Pseudomonas aeruginosa) | also measured
CCCCCCCNc1cnc(C(N)=O)cn1 | > 100 µg/mL | 0.4658 | > 100 µg/mL | 53 µM | 53 µM | inactive | inactive | inactive | inactive | inactive | inactive | inactive | inactive | inactive | inactive | inactive | inactive | inactive | inactive | inactive | IC50 (HepG2): > 250 µM; selectivity ratio [2]: > 4.7; Activity (Escherichia coli): inactive; Activity (Staphylococcus aureus): inactive; Activity [12]: inactive
NC(=O)c1cnccn1 [PYRAZINAMIDE] | > 100 µg/mL | -0.6872 | > 100 µg/mL | > 100 µg/mL | 102 µM |  |  |  |  |  |  |  |  |  |  |  |  |  |  |  | IC50 (HepG2): > 10000 µM; selectivity ratio [2]: > 98.1
CCCCCCCCNc1cnc(C(N)=O)cn1 | > 100 µg/mL | 0.693 | > 100 µg/mL | 25 µM | 25 µM | inactive | inactive | inactive | inactive | inactive | inactive | inactive | inactive | inactive | inactive | inactive | inactive | inactive | inactive | inactive | IC50 (HepG2): > 250 µM; selectivity ratio [2]: > 10; Activity (Escherichia coli): inactive; Activity (Staphylococcus aureus): inactive; Activity [12]: inactive
CCCCCCNc1cnc(C(N)=O)cn1 | > 100 µg/mL | 0.2389 | > 100 µg/mL | 100 µg/mL | 225 µM | inactive | inactive | inactive | inactive | inactive | inactive | inactive | inactive | inactive | inactive | inactive | inactive | inactive | inactive | inactive | Activity (Escherichia coli): inactive; Activity (Staphylococcus aureus): inactive; Activity [12]: inactive
CCCCNc1cnc(C(N)=O)cn1 | > 100 µg/mL | -0.191 | > 100 µg/mL | > 100 µg/mL | > 100 µg/mL | inactive | inactive | inactive | inactive | inactive | inactive | inactive | inactive | inactive | inactive | inactive | inactive | inactive | inactive | inactive | Activity (Escherichia coli): inactive; Activity (Staphylococcus aureus): inactive; Activity [12]: inactive
CCCCNc1cncc(C(N)=O)n1 | > 100 µg/mL | -0.2162 | > 100 µg/mL | > 100 µg/mL | 100 µg/mL | inactive | inactive | inactive | inactive | inactive | inactive | inactive | inactive | inactive | inactive | inactive | inactive | inactive | inactive | inactive | Activity (Escherichia coli): inactive; Activity (Staphylococcus aureus): inactive; Activity [12]: inactive
NC(=O)c1cncc(NCCCc2ccccc2)n1 | > 100 µg/mL | 0.0741 | > 100 µg/mL | > 100 µg/mL | > 100 µg/mL | inactive | inactive | inactive | inactive | inactive | inactive | inactive | inactive | inactive | inactive | inactive | inactive | inactive | inactive | inactive | Activity (Escherichia coli): inactive; Activity (Staphylococcus aureus): inactive; Activity [12]: inactive
CNc1cnc(C(N)=O)cn1 | > 100 µg/mL | -0.6878 | > 100 µg/mL | > 100 µg/mL | > 100 µg/mL | inactive | inactive | inactive | inactive | inactive | inactive | inactive | inactive | inactive | inactive | inactive | inactive | inactive | inactive | inactive | Activity (Escherichia coli): inactive; Activity (Staphylococcus aureus): inactive; Activity [12]: inactive
NC(=O)c1cnc(NCCCc2ccccc2)cn1 | > 100 µg/mL | 0.1408 | > 100 µg/mL | 100 µg/mL | 98 µM | inactive | inactive | inactive | inactive | inactive | inactive | inactive | inactive | inactive | inactive | inactive | inactive | inactive | inactive | inactive | Activity (Escherichia coli): inactive; Activity (Staphylococcus aureus): inactive; Activity [12]: inactive
CCNc1cnc(C(N)=O)cn1 | > 100 µg/mL | -0.552 | > 100 µg/mL | > 100 µg/mL | > 100 µg/mL | inactive | inactive | inactive | inactive | inactive | inactive | inactive | inactive | inactive | inactive | inactive | inactive | inactive | inactive | inactive | Activity (Escherichia coli): inactive; Activity (Staphylococcus aureus): inactive; Activity [12]: inactive
